The results in this text go back to PMC5033713 (Neuron, 2016).

The structures appear in SMILES notation.

Assay type in all cases: cell-based
One test has as its target GluA2 S788A (Rattus norvegicus, UniProt P19491, S809A). The test is described as follows: Whole-cell patch-clamp, current inhibition of alanine mutant S788A. The note with it: S788 alanine substitution versus wild-type. Summed up: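 Alanine-substituted GluA2 transiently expressed in HEK293 cells. Whole-cell currents evoked by Glu via rapid theta-pipette solution exchange, co-applied with graded noncompetitive inhibitor concentrations. Normalized current concentration dependencies fitted with the logistic equation. Mutant IC50 expressed relative to the wild-type receptor value.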
On the technique in general: Patch clamp records ionic current or voltage across a cell membrane.

The target in a further test is GluA2F623A (Rattus norvegicus, UniProt P19491, F644A). As to the kind of experiment: Whole-cell patch-clamp, current inhibition of alanine mutant GluA2F623A.
Another test deals with GluA2Del (Rattus norvegicus, UniProt P19491, C610A/DEL399-404/DEL566-584/E587D/G405E/N256E/N406D/N413Q/S585D/S586T/V397L, form not given). The note with it: for voltage dependence of current inhibition: GluA2Del receptor-mediated current; for Hill coefficient (nHill): GluA2Del, HEK293, 3 mM Glu co-application, −60 mV, 30 μM CTZ, logistic fit.
In another test the target is GluA2 S615A (Rattus norvegicus, UniProt P19491, S636A). The test is described as follows: Whole-cell patch-clamp, current inhibition of alanine mutant S615A.
In the next test the target is GluA2WT (Rattus norvegicus, UniProt P19491). To be noted: for voltage dependence of current inhibition: GluA2WT receptor-mediated current; for Hill coefficient (nHill): GluA2WT, HEK293, 3 mM Glu co-application, −60 mV, 30 μM CTZ, logistic fit.
The target in a further test is GluA2D519A (Rattus norvegicus, UniProt P19491, D540A). As to the kind of experiment: Whole-cell patch-clamp, current inhibition of alanine mutant GluA2D519A. Summed up:
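Rat GluA2 D519A transiently expressed in HEK293 cells (Lipofectamine 2000). Whole-cell recording at −60 mV with piezo-driven theta-pipette fast solution exchange. 500 ms co-applications of 3 mM Glu with graded test compound concentrations, 30 μM CTZ present throughout, Glu alone as control. Logistic fits of normalized currents gave IC50 and nHill, n = 7 cells. IC50 also expressed relative to wild-type.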

With `CNC(=O)N1N=C(c2ccc(N)cc2)c2cc3c(cc2CC1C)OCO3` (stereo not shown) [GYKI, GYKI 53655], on GluA2 S788A, the “effect of substitution on inhibition” value was “Reduced affinity”. The concentration for half-maximal inhibition (IC50) (usually the concentration at which inhibition is half-maximal) was determined as 153 ± 8 µM on GluA2F623A, 14.5 ± 1.6 µM on GluA2WT and 3.8 ± 0.58 µM at GluA2D519A. Also, the nHill at GluA2F623A (F623A mutant, 3 mM Glu, −60 mV, 30 μM CTZ) is on record as 1.18 ± 0.07; on GluA2D519A (D519A mutant, 3 mM Glu, −60 mV, 30 μM CTZ) it was 1.58 ± 0.12. Also, the “voltage dependence of current inhibition” value at GluA2Del and on GluA2WT was “voltage independent” each time. Besides, the “Hill coefficient (nHill)” value at GluA2Del and on GluA2WT was 1.29 ± 0.08 throughout. Also, the “change in IC50 value compared to wild-type” value at GluA2 S615A was “two orders of magnitude increase”.
With `N#Cc1ccccc1-c1cc(-c2ccccn2)cn(-c2ccccc2)c1=O` [PMP, perampanel], on GluA2 S788A, the “effect of substitution on inhibition” value is recorded as “no appreciable effect”. Besides, at GluA2F623A (F623A mutant), the “change in IC50 value compared to wild-type” value was “two orders of magnitude increase”. In addition, at GluA2Del, the “voltage dependence of current inhibition” value is reported as “voltage independent” and the “Hill coefficient (nHill)” value was 1.08 ± 0.04. Besides, on GluA2WT, the midpoint of inhibition, the IC50, lay at 0.89 ± 0.07 µM; the “voltage dependence of current inhibition” value is on record as “voltage independent”; the “Hill coefficient (nHill)” value stood at 1.08 ± 0.05. Also, the “effect of substitution on inhibition” value on GluA2D519A (D519 alanine substitution versus wild-type) is reported as “no appreciable effect”.
